Reference: article PMC6981294 (Molecular cell, 2019)
Ends that are not written are not given here.

T1: PPP4R3A EVH1 domain (Homo sapiens, UniProt Q6IN85)
T1 sequence (Q6IN85 2-117): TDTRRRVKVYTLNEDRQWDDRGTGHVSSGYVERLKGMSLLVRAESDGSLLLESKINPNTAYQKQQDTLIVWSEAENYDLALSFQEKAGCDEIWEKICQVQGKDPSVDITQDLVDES

T2: GST-WAPL 375-625 (human, UniProt Q7Z5K2 375-625)
T2 sequence (looked up): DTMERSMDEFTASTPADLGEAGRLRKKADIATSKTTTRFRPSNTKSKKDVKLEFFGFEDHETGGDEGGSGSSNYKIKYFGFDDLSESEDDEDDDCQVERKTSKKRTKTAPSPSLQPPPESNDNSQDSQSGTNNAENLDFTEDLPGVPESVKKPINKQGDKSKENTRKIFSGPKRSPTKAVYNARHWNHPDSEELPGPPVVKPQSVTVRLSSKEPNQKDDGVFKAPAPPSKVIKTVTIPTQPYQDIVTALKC

T3: CDC25A full length, recombinant (human, UniProt P30304 1-524)
T3 sequence (looked up): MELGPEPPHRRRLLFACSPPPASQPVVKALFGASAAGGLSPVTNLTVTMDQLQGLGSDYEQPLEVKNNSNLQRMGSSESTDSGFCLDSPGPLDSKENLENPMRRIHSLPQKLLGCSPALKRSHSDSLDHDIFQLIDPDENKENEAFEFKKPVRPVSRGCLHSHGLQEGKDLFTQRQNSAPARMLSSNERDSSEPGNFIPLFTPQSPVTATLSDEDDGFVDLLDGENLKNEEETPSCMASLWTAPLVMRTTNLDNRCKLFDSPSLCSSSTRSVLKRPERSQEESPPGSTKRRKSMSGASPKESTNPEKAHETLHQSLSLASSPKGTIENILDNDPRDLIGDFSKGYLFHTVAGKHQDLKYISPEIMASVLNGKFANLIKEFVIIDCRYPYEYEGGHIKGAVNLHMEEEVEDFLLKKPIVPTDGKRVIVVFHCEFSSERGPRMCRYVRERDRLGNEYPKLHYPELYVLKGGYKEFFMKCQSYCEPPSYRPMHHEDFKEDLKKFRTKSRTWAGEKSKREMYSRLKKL

B1: EVH1 domain of PPP4R3A (amino acids 2-117) (domain or fragment, human, UniProt Q6IN85 2-117, looked up)
chain: TDTRRRVKVYTLNEDRQWDDRGTGHVSSGYVERLKGMSLLVRAESDGSLLLESKINPNTAYQKQQDTLIVWSEAENYDLALSFQEKAGCDEIWEKICQVQGKDPSVDITQDLVDES

Target: B1
Assay: ITC

| Kd | Molecule |
| --- | --- |
| 0.98 µM | DPDTELMPPPPPKRPHPL [MCE1 MxPP motif peptide] |
| 53 µM | PFTFKVAAPPPS [model peptide P4: Ala] |
| 53 µM | PFTAKVPAPPPS [model peptide P1: Ala] |
| 7.93 µM | DPDTELMAPPPPKRPHPL [MCE1 peptide MCE1-P2A] |

Target: T1, PPP4R3A EVH1 domain
Assay: ITC of peptides with the EVH1 domain from PPP4R3A
Format: binding
Procedure, shortened: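 Peptide in syringe, titrated at 25 °C into cell holding EVH1 domain: one 0.4 μl injection, then 19 × 2 μl at 150 s spacing, stirring 750 rpm. Peptide-into-buffer controls run. Heats normalised per mole injectant, fitted to single-site model.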

| Kd | Molecule |
| --- | --- |
| 3.78 µM | DPDTEAMPPPPPKRPHPL [MCE1-L(-1)A] |
| 85.6 µM | DPDTELAPPPPPKRPHPL [MCE1-M1A] |
| 7.58 µM | DPDTELMPAPPPKRPHPL [MCE1-P3A] |
| 119 µM | DPDTELMPPAPPKRPHPL [MCE1-P4A] |
| 1.49 µM | DPDTELMPPPAPKRPHPL [MCE1-P5A] |
| 1.4 µM | DPDTELMPPPPAKRPHPL [MCE1-P6A] |

Target: T2, GST-WAPL 375-625
Assay: ITC

| binding result | Molecule |
| --- | --- |
| binds | B1 |

Target: T3, CDC25A full length, recombinant
Assay: ITC

| binding result | Molecule |
| --- | --- |
| binds | B1 |
